Source: BindingDB's records for doi:10.1016/j.bmcl.2007.10.100 (Columbia University, 2008)
Peptide text beside a SMILES is read from it. * marks the point of attachment. Cbz = O=C(OCc1ccccc1)*

How the values were obtained:
[1] = Induction of human IkappaBalpha stabilization in OCI-Ly3 cells by green light emiting IkappaBalpha-fused luciferase reporter gene assay
[2] = Induction of human IkappaBalpha stabilization in OCI-Ly3 cells assessed as ratio of green light emiting IkappaBalpha-fused luciferase expression to red light emiting native luciferase expression
Transcription factor p65 = Transcription factor p65 (Human, UniProt Q04206); test: Inhibition of TNF-alpha-stimulated human NF-kappaB p65 RelA subunit nuclear translocation in HUVEC
Chain of Transcription factor p65 (Q04206 whole entry): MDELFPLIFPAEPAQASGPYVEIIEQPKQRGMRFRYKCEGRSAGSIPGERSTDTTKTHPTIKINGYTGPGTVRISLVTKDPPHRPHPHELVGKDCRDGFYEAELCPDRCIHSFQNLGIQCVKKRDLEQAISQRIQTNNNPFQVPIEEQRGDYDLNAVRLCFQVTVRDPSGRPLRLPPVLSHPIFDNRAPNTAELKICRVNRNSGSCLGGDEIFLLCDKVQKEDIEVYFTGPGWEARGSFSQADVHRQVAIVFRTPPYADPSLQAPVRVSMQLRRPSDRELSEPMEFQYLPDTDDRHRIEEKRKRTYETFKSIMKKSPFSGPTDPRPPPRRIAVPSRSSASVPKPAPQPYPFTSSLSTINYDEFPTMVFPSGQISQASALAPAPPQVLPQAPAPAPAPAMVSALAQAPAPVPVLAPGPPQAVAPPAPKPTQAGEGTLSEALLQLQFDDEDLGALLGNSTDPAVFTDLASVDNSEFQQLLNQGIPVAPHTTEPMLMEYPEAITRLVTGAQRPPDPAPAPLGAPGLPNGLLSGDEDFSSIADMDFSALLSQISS
Method in brief: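 HUVEC (fewer than 8 passages) were seeded at 3,000 cells/well. Compounds were added in 8-point series, either from 10 µM final in media with 0.33% DMSO diluted 1:3, or from 8 µM diluted 1:2. After 3.5 h with compound, cells were stimulated with […] for 30 min. Cells were then fixed, permeabilized, stained with Hoechst and with anti-p65 plus an Alexa 647 secondary, and imaged automatically. IC50 is from curve fitting of one experiment run in triplicate, with BAY 11-7082 as the positive control.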

Row | Compound | EC50 [1] [µM] | EC50 [2] [µM] | IC50 (Transcription factor p65) [µM]
1 | Cc1ccc2ccc3c(c2n1)NS(=O)(=O)c1ccc(C(F)(F)F)cc1-3 | 8.9 | 7.2 | 1.2
2 | Cc1cnc2c3c(ccc2c1)-c1ccccc1S(=O)(=O)N3 | 7 | 10 | 
3 | O=S(=O)(Nc1cccc2cccnc12)c1ccc(Br)s1 | 5.9 | 6.8 | 1.1
4 | COc1cc(NS(=O)(=O)c2ccc(C)cc2N)c2nc(C)ccc2c1 | 9.4 | 3 | 
5 | Nc1ccccc1S(=O)(=O)Nc1cccc2cccnc12 | 11 | 8.5 | 2
6 | COc1cc(NS(=O)(=O)c2ccc(C)cc2)c2nc(C)ccc2c1 | 20 | 20 | > 10
7 | COc1cc(NS(=O)(=O)c2ccc(C)cc2[N+](=O)[O-])c2nc(C)ccc2c1 | > 10 | > 57 | 
8 | COc1cc(NS(=O)(=O)c2ccc(C)cc2[N+](=O)[O-])c2ncccc2c1 | 6.8 | 7.6 | 2.1
9 | Cc1ccc2cccc(NS(=O)(=O)c3ccccc3[N+](=O)[O-])c2n1 | 6.8 | 8 | 3.8
10 | O=[N+]([O-])c1ccc(S(=O)(=O)Nc2cccc3cccnc23)cc1 | 6.5 | 17 | 1.5
11 | Cc1ccc2ccc3c(c2n1)NS(=O)(=O)c1ccc(O)cc1-3 | 8 | 11 | 10
12 | Cc1ccc2cccc(NS(=O)(=O)c3ccc(Br)s3)c2n1 | 6.1 | 6.4 | 1.4
13 | Cc1ccc2cccc(NS(=O)(=O)c3ccccc3N)c2n1 | 8 | 8 | 2.8
14 | COc1ccc(S(=O)(=O)Nc2cccc3ccc(C)nc23)c([N+](=O)[O-])c1 |  |  | 1
15 | Cc1ccc2cccc(NS(=O)(=O)c3cc([N+](=O)[O-])ccc3C)c2n1 | > 20 | > 57 | 
16 | Cc1ccc2cccc(NS(=O)(=O)c3ccc(C(F)(F)F)cc3[N+](=O)[O-])c2n1 | 10 | 3.6 | 1.1
17 | Cc1ccc2cccc(NS(=O)(=O)c3cccc([N+](=O)[O-])c3)c2n1 | 6 | 13 | 0.9
18 | COc1cnc2c3c(ccc2c1)-c1ccccc1S(=O)(=O)N3 |  |  | 2.5
19 | O=[N+]([O-])c1ccccc1S(=O)(=O)Nc1cccc2cccnc12 [2-nitro-N-quinolin-8-yl-benzenesulfonamide] | 11 | 12 | 3.2
20 | Cc1ccc(S(=O)(=O)/C=C/C#N)cc1 [BAY-11-7082] |  |  | 3
21 | O=S(=O)(Nc1cccc2cccnc12)c1ccccc1 [N-(quinolin-8-yl)benzenesulfonamide] | 17 | 20 | > 10

The remaining lines, values ahead:

Row | EC50 [1] [µM] | EC50 [2] [µM] | IC50 (Transcription factor p65) [µM] | Compound
22 | 1.3 | 1.4 | 1 | COc1ccc2c(c1)-c1ccc3cccnc3c1NS2(=O)=O
23 | 3.7 | 3.4 | 2.5 | COc1ccc2c(c1)-c1ccc3ccc(C)nc3c1NS2(=O)=O
24 | 1.4 | 2.3 | 0.9 | COc1cc2ccc(C)nc2c2c1-c1cc(C)ccc1S(=O)(=O)N2
25 | 1.1 | 11 | 1.1 | O=S1(=O)Nc2c(ccc3cccnc23)-c2cc(Cl)ccc21
26 | 4.1 | 12 | 1.7 | O=S1(=O)Nc2c(ccc3cccnc23)-c2cc(F)ccc21
27 | 1.3 | 1.6 | 1.2 | COc1cc2cccnc2c2c1-c1cc(C)ccc1S(=O)(=O)N2
28 | 0.5 | 0.8 | 0.6 | Cc1ccc2c(c1)-c1ccc3cccnc3c1NS2(=O)=O
29 | 1.4 | 2.1 | 1 | Cc1ccc2cccc(NS(=O)(=O)c3ccc(Cl)s3)c2n1
30 | 2.7 | 2.7 | 1.3 | O=S(=O)(Nc1cccc2cccnc12)c1ccc(Cl)s1
31 | 4 | 4 | 1 | COc1cc(NS(=O)(=O)c2ccc(C)cc2N)c2ncccc2c1
32 | 3.6 | 20 | 3.7 | O=[N+]([O-])c1cc(C(F)(F)F)ccc1S(=O)(=O)Nc1cccc2cccnc12
33 | 1 | > 10 | 1.6 | Cc1ccc([N+](=O)[O-])cc1S(=O)(=O)Nc1cccc2cccnc12
34 | 0.7 | 1 | 1 | O=S1(=O)Nc2c(ccc3cccnc23)-c2cc(C(F)(F)F)ccc21
35 | 5.3 | 9 | 3.6 | O=S(=O)(Nc1cccc2cccnc12)c1cccs1
36 | 2.2 | 2.6 | 1 | O=S1(=O)Nc2c(ccc3cccnc23)-c2ccccc21 [5H-quinolino[8,7-c][1,2]benzothiazine 6,6-dioxide]
37 | 1 | 5.2 |  | CC(C)C[C@@H](C=O)NC(=O)[C@H](CC(C)C)NC(=O)[C@H](CC(C)C)NC(=O)OCc1ccccc1 [{1-[(S)-(S)-1-((S)-1-Formyl-3-methyl-butylcarbamoyl)-3-methyl-butylcarbamoyl]-3-methyl-butyl}-carbamic acid benzyl ester] (Cbz-Leu-Leu-Leu-aldehyde)
